From ChEMBL document CHEMBL4229550, “An antimycobacterial pleuromutilin analogue effective against dormant bacilli” (Bioorg Med Chem, 2018)
Values after ≈ are worked out from the molar mass of the structure shown.

Legend:
[1] = tested on: Mycobacterium tuberculosis; assay: Antibacterial activity against non-replicating Mycobacterium tuberculosis H37Rv harboring pFCA-luxAB preincubated for 10 days under anaerobic condition followed by incubation under ambient gaseous condition for 28 hrs by LORA; assay type: functional
Summary of the method: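 Mtb H37Rv is electroporated with pFCA-luxAB and diluted in 7H12 broth to A570 0.03–0.05 (3,000–7,000 RLU per 100 µL). Cells are added to two-fold serial dilutions and held anaerobic (O2 <0.16%; 10% H2, 5% CO2, 85% N2) for 10 days. A 28 h recovery in 5% CO2 air follows, then luminescence is read.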

[2] = tested on: Mycobacterium tuberculosis; assay: Selectivity ratio of MIC for antibacterial activity against non-replicating Mycobacterium tuberculosis H37Rv harboring pFCA-luxAB to MIC100 for antibacterial activity against replicating Mycobacterium tuberculosis H37Rv; assay type: functional

SMILES | MIC [1] | selectivity ratio [2]
C=C[C@]1(C)C[C@@H](OC(=O)CSC(C)(C)CNC(=O)[C@H](N)CC(C)C)[C@]2(C)[C@H](C)CC[C@]3(CC[C@@H](O)[C@H]32)[C@@H](C)[C@@H]1O | 3.46 µg/mL (≈ 5.96 µM) | 1.13
C=C[C@]1(C)C[C@@H](OC(=O)CSC(C)(C)CNC(=O)[C@H](N)CC(C)C)[C@]2(C)[C@H](C)CC[C@]3(CCC(=O)[C@H]32)[C@@H](C)[C@@H]1O | 1.98 µg/mL (≈ 3.42 µM) | 1.27
CC[C@]1(C)C[C@@H](OC(=O)CSC(C)(C)CNC(=O)[C@H](N)CC(C)C)[C@]2(C)[C@H](C)CC[C@]3(CC[C@@H](O)[C@H]32)[C@@H](C)[C@@H]1O | 1.2 µg/mL (≈ 2.06 µM) | 1.45
CC[C@]1(C)C[C@@H](OC(=O)CSC(C)(C)CNC(=O)[C@H](N)CC(C)C)[C@]2(C)[C@H](C)CC[C@]3(CCC(=O)[C@H]32)[C@@H](C)[C@@H]1O | 1.04 µg/mL (≈ 1.79 µM) | 1.33
CC[C@@H](CO)NCCN[C@@H](CC)CO [ETHAMBUTOL] | > 100 µg/mL | >128
NNC(=O)c1ccncc1 [ISONIAZID] | > 100 µg/mL | >2500
CC(=O)NC[C@H]1CN(c2ccc(N3CCOCC3)c(F)c2)C(=O)O1 [LINEZOLID] | 0.63 µg/mL (≈ 1.87 µM) | 1.05
C=C[C@]1(C)C[C@@H](OC(=O)CSC(C)(C)CNC(=O)[C@H](N)C(C)C)[C@]2(C)[C@H](C)CC[C@]3(CCC(=O)[C@H]32)[C@@H](C)[C@@H]1O [VALNEMULIN] | 3.56 µg/mL (≈ 6.3 µM) | 1.14
